Data taken from ChEMBL document CHEMBL1144440, “A-ring-substituted estrogen-3-O-sulfamates: potent multitargeted anticancer agents” (J Med Chem, 2005).

Assays:
MCF7 = test: Inhibition of the growth of human breast cancer MCF-7 cells done for 96 hr at 37 degree C with compound; conditions: MCF7, 96 h
Steryl-sulfatase = biological target: T1, Steryl-sulfatase (Homo sapiens, UniProt P08842); test: Inhibitory concentration against steroid sulfatase in placental microsomes; set-up: species or system Placenta
T1 sequence (P08842 whole entry): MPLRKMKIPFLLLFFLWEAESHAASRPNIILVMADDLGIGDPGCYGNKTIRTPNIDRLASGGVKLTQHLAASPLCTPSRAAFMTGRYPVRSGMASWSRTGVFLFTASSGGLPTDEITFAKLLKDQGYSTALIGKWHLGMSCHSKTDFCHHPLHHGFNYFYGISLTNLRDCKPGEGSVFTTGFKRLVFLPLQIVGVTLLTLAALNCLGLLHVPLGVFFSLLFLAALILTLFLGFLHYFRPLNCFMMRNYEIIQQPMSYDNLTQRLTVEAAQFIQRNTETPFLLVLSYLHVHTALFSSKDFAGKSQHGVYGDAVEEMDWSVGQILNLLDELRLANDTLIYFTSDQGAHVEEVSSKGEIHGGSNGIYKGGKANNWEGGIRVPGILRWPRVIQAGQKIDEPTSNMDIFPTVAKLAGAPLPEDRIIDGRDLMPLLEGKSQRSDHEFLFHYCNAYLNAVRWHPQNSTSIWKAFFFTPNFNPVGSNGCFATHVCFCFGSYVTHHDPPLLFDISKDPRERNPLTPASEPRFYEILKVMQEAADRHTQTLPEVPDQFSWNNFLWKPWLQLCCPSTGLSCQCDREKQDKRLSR

[1] = Concentration required to inhibit the growth of HOP-6 human lung cancer cells by 50%; assay type: functional; conditions: Cancer cell lines
Outline: (§1)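 NCI 55 human cancer cell line panel screen; GI50 is the concentration giving 50% growth inhibition; compounds tested over 10^-4 to 10^-8 M.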

SF-539 = test: Concentration required to inhibit the growth of SF-539 human CNS cancer cells by 50%; assay type: functional
Outline: as §1

HCT-116 = test: Concentration required to inhibit the growth of HCT116 human colon cancer cells by 50%; assay type: functional
Outline: as §1

SN12C = test: Concentration required to inhibit the growth of SN12C human renal cancer cells by 50%; assay type: functional
Outline: as §1

OVCAR-3 = test: Concentration required to inhibit the growth of OVCAR-3 human ovarian cancer cells by 50%; assay type: functional
Outline: as §1

[2] = Mean graph midpoint (MGM) against a panel of human tumor cell lines; assay type: functional
Outline: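 NCI 55 cell line panel; mean graph midpoint is the mean concentration giving 50% growth inhibition across all cell lines successfully evaluated; tested range 10^-4 to 10^-8 M, so 0.01 µM is the […] possible value.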

DU-145 = test: Concentration required to inhibit the growth of DU-145 human prostate cancer cells by 50%; assay type: functional
Outline: as §1

MDA-MB-435 = test: Concentration required to inhibit the growth of MDA-MB-435 human breast cancer cells by 50%; assay type: functional
Outline: as §1

UACC-62 = test: Concentration required to inhibit the growth of UACC-62 human melanoma cells by 50%; assay type: functional
Outline: as §1

Mus musculus = test: Reduction of tumor growth in female mice transplanted with xenografts derived from MDA-MB-435 (ER-) human breast cancer cells after 28 days of treatment at 20 mg/kg oral dose; assay type: functional, organism-based; set-up: dose 20 mg/kg, route oral; conditions: MDA-MB-435, 672 h
Outline: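 Oral daily dosing for 28 days. Drug was dissolved in minimal THF, then diluted with propylene glycol. Vehicle controls received THF/propylene glycol. Groups were 12 female mice bearing MDA-MB-435 xenografts, with dosing started at 100-200 mm³. Tumour length and width were measured weekly, volume = l × w²/2, and monitoring continued 28 days after dosing. Growth was compared with controls by Student's t test.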

Compound | GI50 (MCF7) | GI50 (HCT-116) | GI50 (OVCAR-3) | GI50 (DU-145) | GI50 (MDA-MB-435) | GI50 [1] | GI50 (SF-539) | GI50 (SN12C) | MGM [2] | other results
CCSc1cc2c(cc1O)CC[C@@H]1[C@@H]2CC[C@]2(C)C(=O)CC[C@@H]12 | 31900 nM | – | – | – | – | – | – | – | – | –
COc1cc2c(cc1O)CC[C@@H]1[C@@H]2CC[C@]2(C)C(=O)CC[C@@H]12 | 21300 nM | – | – | – | – | – | – | – | – | –
CCOc1cc2c(cc1O)CC[C@@H]1[C@@H]2CC[C@]2(C)C(=O)CC[C@@H]12 | 9040 nM | – | – | – | – | – | – | – | – | –
C[C@]12CC[C@@H]3c4cc(S(C)(=O)=O)c(O)cc4CC[C@H]3[C@@H]1CCC2=O | 66000 nM | – | – | – | – | – | – | – | – | –
COc1cc2c(cc1OS(=O)(=O)NC(C)=O)CC[C@@H]1[C@@H]2CC[C@]2(C)C(=O)CC[C@@H]12 | 168000 nM | – | – | – | – | – | – | – | – | –
CCc1cc2c(cc1O)CC[C@@H]1[C@@H]2CC[C@]2(C)C(=O)CC[C@@H]12 | 57600 nM | – | – | – | – | – | – | – | – | –
COc1cc2c(cc1O)CC[C@@H]1[C@@H]2CC[C@]2(C)[C@@H](O)CC[C@@H]12 [2-METHOXYESTRADIOL] | – | 470 nM | 210 nM | 1800 nM | 80 nM | 700 nM | 320 nM | 950 nM | 1.3 µM | GI50 (UACC-62): 360 nM
CSc1cc2c(cc1O)CC[C@@H]1[C@@H]2CC[C@]2(C)C(=O)CC[C@@H]12 | 33400 nM | 20000 nM | 22000 nM | 85000 nM | 12000 nM | 27000 nM | 14000 nM | 19000 nM | 20.4 µM | GI50 (UACC-62): 12000 nM
COc1cc2c(cc1OS(N)(=O)=O)CC[C@@H]1[C@@H]2CC[C@]2(C)[C@@H](O)CC[C@@H]12 | – | – | – | – | – | – | – | – | – | IC50 (Mus musculus): 33000 nM; IC50 (Steryl-sulfatase): 34 nM
C[C@]12CC[C@@H]3c4cc(I)c(OS(N)(=O)=O)cc4CC[C@H]3[C@@H]1CCC2=O | 1590 nM | – | – | – | – | – | – | – | – | –
CSc1cc2c(cc1OS(N)(=O)=O)CC[C@@H]1[C@@H]2CC[C@]2(C)C(=O)CC[C@@H]12 | 400 nM | 88 nM | 12 nM | 22000 nM | < 10 nM | 35000 nM | 45 nM | 760 nM | 0.229 µM | GI50 (UACC-62): 52 nM; IC50 (Steryl-sulfatase): 120 nM
COc1cc2c(cc1OS(=O)(=O)N(C)C)CC[C@@H]1[C@@H]2CC[C@]2(C)C(=O)CC[C@@H]12 | > 10000 nM | – | – | – | – | – | – | – | – | –
C[C@]12CC[C@@H]3c4cc(I)c(O)cc4CC[C@H]3[C@@H]1CCC2=O | 38000 nM | – | – | – | – | – | – | – | – | –
C[S+]([O-])c1cc2c(cc1O)CC[C@@H]1[C@@H]2CC[C@]2(C)C(=O)CC[C@@H]12 (some centres undefined) | > 10000 nM | – | – | – | – | – | – | – | – | –
C[C@]12CC[C@@H]3c4cc(Br)c(O)cc4CC[C@H]3[C@@H]1CCC2=O | 33000 nM | – | – | – | – | – | – | – | – | –
CCc1cc2c(cc1OS(N)(=O)=O)CC[C@@H]1[C@@H]2CC[C@]2(C)C(=O)CC[C@@H]12 | 340 nM | < 10 nM | < 10 nM | < 10 nM | < 10 nM | < 10 nM | < 10 nM | < 10 nM | 0.014 µM | GI50 (UACC-62): < 10 nM; IC50 (Steryl-sulfatase): 1800 nM
COc1cc2c(cc1OS(N)(=O)=O)CC[C@@H]1[C@@H]2CC[C@]2(C)C(=O)CC[C@@H]12 | 300 nM | 65 nM | < 10 nM | 320 nM | < 10 nM | 160 nM | 120 nM | 600 nM | 0.095 µM | GI50 (UACC-62): 17 nM; IC50 (Steryl-sulfatase): 42 nM
C[C@]12CC[C@@H]3c4ccc(OS(N)(=O)=O)cc4CC[C@H]3[C@@H]1CCC2=O [EMATE] | – | – | – | – | – | – | – | – | – | IC50 (Steryl-sulfatase): 22 nM

More lines, main results first:

GI50 (MCF7) | GI50 (HCT-116) | GI50 (OVCAR-3) | GI50 (DU-145) | GI50 (MDA-MB-435) | Compound | GI50 [1] | GI50 (SF-539) | GI50 (SN12C) | MGM [2] | other results
3960 nM | – | – | – | – | CSc1cc2c(cc1O)CC[C@@H]1[C@@H]2CC[C@]2(C)[C@@H](O)CC[C@@H]12 | – | – | – | – | –
4840 nM | – | – | – | – | CCOc1cc2c(cc1OS(N)(=O)=O)CC[C@@H]1[C@@H]2CC[C@]2(C)C(=O)CC[C@@H]12 | – | – | – | – | IC50 (Steryl-sulfatase): 890 nM
10500 nM | 3500 nM | 2900 nM | 11000 nM | 1700 nM | CCc1cc2c(cc1O)CC[C@@H]1[C@@H]2CC[C@]2(C)[C@@H](O)CC[C@@H]12 | 6100 nM | 3300 nM | 7300 nM | 6.5 µM | –
23200 nM | 8500 nM | 14000 nM | 24000 nM | 2000 nM | CCSc1cc2c(cc1O)CC[C@@H]1[C@@H]2CC[C@]2(C)[C@@H](O)CC[C@@H]12 | 16000 nM | 16000 nM | 18000 nM | 10 µM | GI50 (UACC-62): 11000 nM
23400 nM | – | – | – | – | CCSc1cc2c(cc1OS(N)(=O)=O)CC[C@@H]1[C@@H]2CC[C@]2(C)[C@@H](O)CC[C@@H]12 | – | – | – | – | –
70 nM | < 10 nM | < 10 nM | < 10 nM | < 10 nM | CCc1cc2c(cc1OS(N)(=O)=O)CC[C@@H]1[C@@H]2CC[C@]2(C)[C@@H](O)CC[C@@H]12 | < 10 nM | < 10 nM | 40 nM | 0.016 µM | GI50 (UACC-62): < 10 nM; IC50 (Steryl-sulfatase): 1000 nM
6950 nM | – | – | – | – | C[C@]12CC[C@@H]3c4cc(Br)c(OS(N)(=O)=O)cc4CC[C@H]3[C@@H]1CCC2=O | – | – | – | – | –
35200 nM | 3200 nM | 2300 nM | 13000 nM | 2200 nM | CCSc1cc2c(cc1OS(N)(=O)=O)CC[C@@H]1[C@@H]2CC[C@]2(C)C(=O)CC[C@@H]12 | 6900 nM | 1400 nM | 11000 nM | 5.62 µM | GI50 (UACC-62): 5900 nM
610 nM | – | – | – | – | CCOc1cc2c(cc1OS(N)(=O)=O)CC[C@@H]1[C@@H]2CC[C@]2(C)[C@@H](O)CC[C@@H]12 | – | – | – | – | –
260 nM | – | – | – | – | Cc1cc2c(cc1OS(N)(=O)=O)CC[C@@H]1[C@@H]2CC[C@]2(C)C(=O)CC[C@@H]12 | – | – | – | – | –
430 nM | – | – | – | – | CSc1cc2c(cc1OS(N)(=O)=O)CC[C@@H]1[C@@H]2CC[C@]2(C)[C@@H](O)CC[C@@H]12 | – | – | – | – | –
